What all share (type): functional
Common to all, as to settings: read-out: DIZ

Experiment [1] deals with Pseudomonas aeruginosa. Kind of experiment: Antimicrobial activity against Pseudomonas aeruginosa RCMB 102002 at 2.5 mg/ml by agar diffusion technique. The method, boiled down:
(§1)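 Agar well diffusion. Test compounds and reference standard drugs were diluted to 5.0, 2.5 and 1.0 mg/mL and applied to 0.6 cm wells. Inhibition zone beyond the control was scored as 0 (no inhibition), + (0.1–0.5 cm), ++ (0.6–1.0 cm) or +++ (1.0–1.5 cm).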
On the technique in general: A growth-free zone around the sample is the usual read-out of agar diffusion tests.

For experiment [2], the system named is Bacillus subtilis. Briefly: Antimicrobial activity against Bacillus subtilis RCMB 101001 at 1 mg/ml by agar diffusion technique. The method, boiled down:
as §1

Experiment [3] relates to Candida albicans. Briefly: Antimicrobial activity against Candida albicans RCMB 005003 at 5 mg/ml by agar diffusion technique. In a few lines: as §1
The subject of experiment [4] is Aspergillus fumigatus. Kind of experiment: Antimicrobial activity against Aspergillus fumigatus RCMB 002008 at 5 mg/ml by agar diffusion technique. In a few lines:
as §1

Experiment [5] concerns Aspergillus fumigatus. Briefly: Antimicrobial activity against Aspergillus fumigatus RCMB 002008 at 1 mg/ml by agar diffusion technique. In a few lines:
as §1

Experiment [6] concerns Syncephalastrum racemosum. Briefly: Antimicrobial activity against Syncephalastrum racemosum RCMB 016001 at 5 mg/ml by agar diffusion technique. The method, boiled down: as §1
Experiment [7] deals with Candida albicans. Kind of experiment: Antimicrobial activity against Candida albicans RCMB 005003 at 1 mg/ml by agar diffusion technique. In a few lines: as §1
In experiment [8] the test system is Syncephalastrum racemosum. Kind of experiment: Antimicrobial activity against Syncephalastrum racemosum RCMB 016001 at 1 mg/ml by agar diffusion technique. In a few lines:
as §1

Experiment [9] has as its system Staphylococcus aureus. Kind of experiment: Antimicrobial activity against Staphylococcus aureus RCMB 106001 at 2.5 mg/ml by agar diffusion technique. In a few lines: as §1
Experiment [10] relates to Penicillium italicum. Kind of experiment: Antimicrobial activity against Penicillium italicum RCMB 001018 at 1 mg/ml by agar diffusion technique. The method, boiled down: as §1
Experiment [11] deals with Pseudomonas aeruginosa. Briefly: Antimicrobial activity against Pseudomonas aeruginosa RCMB 102002 at 5 mg/ml by agar diffusion technique. In a few lines: as §1
Experiment [12] concerns Escherichia coli. Kind of experiment: Antimicrobial activity against Escherichia coli RCMB 103001 at 5 mg/ml by agar diffusion technique. The method, boiled down:
as §1

The subject of experiment [13] is Aspergillus fumigatus. Kind of experiment: Antimicrobial activity against Aspergillus fumigatus RCMB 002008 at 2.5 mg/ml by agar diffusion technique. The method, boiled down: as §1
The subject of experiment [14] is Syncephalastrum racemosum. Briefly: Antimicrobial activity against Syncephalastrum racemosum RCMB 016001 at 2.5 mg/ml by agar diffusion technique. In a few lines:
as §1

Experiment [15] deals with Pseudomonas aeruginosa. Kind of experiment: Antimicrobial activity against Pseudomonas aeruginosa RCMB 102002 at 1 mg/ml by agar diffusion technique. The method, boiled down: as §1
Experiment [16] deals with Staphylococcus aureus. Briefly: Antimicrobial activity against Staphylococcus aureus RCMB 106001 at 5 mg/ml by agar diffusion technique. The method, boiled down: as §1
Experiment [17] has as its system Staphylococcus aureus. Kind of experiment: Antimicrobial activity against Staphylococcus aureus RCMB 106001 at 1 mg/ml by agar diffusion technique. In a few lines: as §1
Experiment [18] concerns Escherichia coli. Briefly: Antimicrobial activity against Escherichia coli RCMB 103001 at 2.5 mg/ml by agar diffusion technique. The method, boiled down:
as §1

Experiment [19] relates to Bacillus subtilis. Kind of experiment: Antimicrobial activity against Bacillus subtilis RCMB 101001 at 5 mg/ml by agar diffusion technique. The method, boiled down: as §1
In experiment [20] the test system is Candida albicans. Briefly: Antimicrobial activity against Candida albicans RCMB 005003 at 2.5 mg/ml by agar diffusion technique. In a few lines: as §1
Experiment [21] relates to Penicillium italicum. Briefly: Antimicrobial activity against Penicillium italicum RCMB 001018 at 2.5 mg/ml by agar diffusion technique. The method, boiled down: as §1
Experiment [22] has as its system Bacillus subtilis. Kind of experiment: Antimicrobial activity against Bacillus subtilis RCMB 101001 at 2.5 mg/ml by agar diffusion technique. The method, boiled down:
as §1

The test system of experiment [23] is Escherichia coli. Briefly: Antimicrobial activity against Escherichia coli RCMB 103001 at 1 mg/ml by agar diffusion technique. The method, boiled down: as §1
Experiment [24] concerns Penicillium italicum. Kind of experiment: Antimicrobial activity against Penicillium italicum RCMB 001018 at 5 mg/ml by agar diffusion technique. The method, boiled down: as §1

Molecules are shown by their SMILES.

As to `Nn1c(SCCCSc2nnc(-c3cccnc3)n2N)nnc1-c1cccnc1`, the zone of inhibition at 2500 µg/mL was 0 mm in the experiment with Pseudomonas aeruginosa [1]; 0 mm with Staphylococcus aureus [9]; 1 mm in the experiment with Aspergillus fumigatus [13]; 0 mm in [14]; 0 mm with Escherichia coli [18]; 0 mm in the experiment with Candida albicans [20]. Further, the zone of inhibition at 2500 µg/mL in the experiment on Penicillium italicum [21] and with Bacillus subtilis [22] was 0 mm throughout. Moreover, the zone of inhibition at 1000 µg/mL (with Bacillus subtilis [2]; in the experiment on Aspergillus fumigatus [5]; with Candida albicans [7]; in [8]; with Penicillium italicum [10]; in the experiment on Pseudomonas aeruginosa [15]) was 0 mm in each case. Further, the zone of inhibition at 1000 µg/mL in the experiment on Staphylococcus aureus [17] and in the experiment on Escherichia coli [23] was 0 mm each time. In addition, the zone of inhibition at 5000 µg/mL with Candida albicans [3] stood at 1 mm; with Aspergillus fumigatus [4], 1 mm; in experiment [6] it was 1 mm; in the experiment with Pseudomonas aeruginosa [11], 0 mm; with Escherichia coli [12], 0 mm; with Staphylococcus aureus [16], 0 mm. The zone of inhibition at 5000 µg/mL in the experiment on Bacillus subtilis [19] and with Penicillium italicum [24] was 0 mm in each case.

For `Nn1c(SCCCCSc2nnc(-c3cccnc3)n2N)nnc1-c1cccnc1`, the zone of inhibition at 2500 µg/mL is 0 mm in the experiment on Pseudomonas aeruginosa [1]; 1 mm in the experiment with Staphylococcus aureus [9]; 0 mm with Aspergillus fumigatus [13]; 1 mm in experiment [14]; 0 mm in the experiment on Escherichia coli [18]; 0 mm in the experiment on Candida albicans [20]. In addition, the results for the zone of inhibition at 2500 µg/mL in the experiment on Penicillium italicum [21] and in the experiment with Bacillus subtilis [22] were 0 mm and 1 mm, respectively. Further, the zone of inhibition at 1000 µg/mL in the experiment on Bacillus subtilis [2] was 0 mm; with Aspergillus fumigatus [5] it was 0 mm; with Candida albicans [7], 0 mm; in [8] it was 1 mm; with Penicillium italicum [10] it was 0 mm; with Pseudomonas aeruginosa [15], 0 mm. Also, the zone of inhibition at 1000 µg/mL in the experiment with Staphylococcus aureus [17] and in the experiment on Escherichia coli [23] was 0 mm each time. For the same compound, the zone of inhibition at 5000 µg/mL in the experiment on Candida albicans [3] amounted to 0 mm; with Aspergillus fumigatus [4], 0 mm; in experiment [6] it was 1 mm; in the experiment on Pseudomonas aeruginosa [11] it was 0 mm; in the experiment with Escherichia coli [12], 0 mm; with Staphylococcus aureus [16], 1 mm. The zone of inhibition at 5000 µg/mL in the experiment on Bacillus subtilis [19] worked out at 1 mm; with Penicillium italicum [24], 0 mm.

As to `Oc1ccccc1/C=N\n1c(SCCSc2nnc(-c3cccnc3)n2/N=C\c2ccccc2O)nnc1-c1cccnc1`, the zone of inhibition at 2500 µg/mL with Pseudomonas aeruginosa [1] stood at 0 mm; with Staphylococcus aureus [9], 0 mm; with Aspergillus fumigatus [13] it was 0 mm; in experiment [14], 1 mm; in the experiment on Escherichia coli [18] it was 0 mm; in the experiment with Candida albicans [20] it was 0 mm. The zone of inhibition at 2500 µg/mL with Penicillium italicum [21] and in the experiment with Bacillus subtilis [22] was 0 mm each time. For the same compound, the zone of inhibition at 1000 µg/mL (in the experiment with Bacillus subtilis [2]; in the experiment on Aspergillus fumigatus [5]; with Candida albicans [7]; in experiment [8]; in the experiment with Penicillium italicum [10]; in the experiment on Pseudomonas aeruginosa [15]) was 0 mm each time. Also, the zone of inhibition at 1000 µg/mL in the experiment on Staphylococcus aureus [17] and with Escherichia coli [23] was 0 mm each time. For the same compound, the zone of inhibition at 5000 µg/mL with Candida albicans [3] came out at 0 mm; with Aspergillus fumigatus [4], 0 mm; in experiment [6] it was 1 mm; in the experiment with Pseudomonas aeruginosa [11], 0 mm; in the experiment with Escherichia coli [12] it was 0 mm; with Staphylococcus aureus [16], 0 mm. Besides, the zone of inhibition at 5000 µg/mL in the experiment on Bacillus subtilis [19] and with Penicillium italicum [24] was 1 mm each time.

Turning to `C1=N\n2c(nnc2-c2cccnc2)SCCCCSc2nnc(-c3cccnc3)n2/N=C\c2ccccc2OCCOCCOCCOc2ccccc2/1`, the zone of inhibition at 2500 µg/mL worked out at 1 mm in the experiment with Pseudomonas aeruginosa [1]; 0 mm in the experiment with Staphylococcus aureus [9]; 0 mm in the experiment with Aspergillus fumigatus [13]; 0 mm in [14]; 1 mm in the experiment with Escherichia coli [18]; 0 mm with Candida albicans [20]. Also, the zone of inhibition at 2500 µg/mL in the experiment with Penicillium italicum [21] and with Bacillus subtilis [22] was 0 mm throughout. Moreover, the zone of inhibition at 1000 µg/mL (with Bacillus subtilis [2]; in the experiment with Aspergillus fumigatus [5]; in the experiment on Candida albicans [7]; in experiment [8]; in the experiment with Penicillium italicum [10]; with Pseudomonas aeruginosa [15]) was 0 mm each time. The zone of inhibition at 1000 µg/mL in the experiment with Staphylococcus aureus [17] and in the experiment with Escherichia coli [23] was 0 mm each time. In addition, the zone of inhibition at 5000 µg/mL in the experiment on Candida albicans [3] is 0 mm; in the experiment with Aspergillus fumigatus [4] it was 0 mm; in [6] it was 1 mm; with Pseudomonas aeruginosa [11] it was 1 mm; with Escherichia coli [12], 1 mm; with Staphylococcus aureus [16], 1 mm. The zone of inhibition at 5000 µg/mL in the experiment with Bacillus subtilis [19] and with Penicillium italicum [24] was 0 mm throughout.

Consider `OC1COc2ccccc2/C=N\n2c(nnc2-c2cccnc2)SCCCSc2nnc(-c3cccnc3)n2/N=C\c2ccccc2OC1`, for which the zone of inhibition at 2500 µg/mL was 0 mm with Pseudomonas aeruginosa [1]; 0 mm in the experiment on Staphylococcus aureus [9]; 0 mm in the experiment on Aspergillus fumigatus [13]; 1 mm in experiment [14]; 0 mm in the experiment on Escherichia coli [18]; 1 mm in the experiment with Candida albicans [20]. Further, the zone of inhibition at 2500 µg/mL in the experiment on Penicillium italicum [21] and with Bacillus subtilis [22] was 1 mm in each case. For the same compound, the zone of inhibition at 1000 µg/mL in the experiment with Bacillus subtilis [2] was found to be 1 mm; with Aspergillus fumigatus [5], 0 mm; in the experiment on Candida albicans [7], 0 mm; in experiment [8], 0 mm; in the experiment with Penicillium italicum [10] it was 0 mm; with Pseudomonas aeruginosa [15], 0 mm. In addition, the zone of inhibition at 1000 µg/mL with Staphylococcus aureus [17] and in the experiment on Escherichia coli [23] was 0 mm each time. Moreover, the zone of inhibition at 5000 µg/mL came out at 1 mm in the experiment with Candida albicans [3]; 0 mm in the experiment on Aspergillus fumigatus [4]; 1 mm in [6]; 0 mm in the experiment on Pseudomonas aeruginosa [11]; 0 mm in the experiment on Escherichia coli [12]; 0 mm in the experiment with Staphylococcus aureus [16]. Further, the results for the zone of inhibition at 5000 µg/mL in the experiment on Bacillus subtilis [19] and in the experiment on Penicillium italicum [24] were 6 mm and 1 mm, respectively.

Take `OC1COc2ccccc2/C=N\n2c(nnc2-c2cccnc2)SCCCCSc2nnc(-c3cccnc3)n2/N=C\c2ccccc2OC1`: the zone of inhibition at 2500 µg/mL (in the experiment with Pseudomonas aeruginosa [1]; in the experiment with Staphylococcus aureus [9]; in the experiment on Aspergillus fumigatus [13]; in [14]; in the experiment on Escherichia coli [18]; in the experiment on Candida albicans [20]) was 0 mm each time. Also, the zone of inhibition at 2500 µg/mL with Penicillium italicum [21] worked out at 0 mm; in the experiment with Bacillus subtilis [22] it was 1 mm. Moreover, the zone of inhibition at 1000 µg/mL was found to be 1 mm with Bacillus subtilis [2]; 0 mm in the experiment with Aspergillus fumigatus [5]; 0 mm with Candida albicans [7]; 0 mm in experiment [8]; 0 mm with Penicillium italicum [10]; 0 mm in the experiment on Pseudomonas aeruginosa [15]. Also, the zone of inhibition at 1000 µg/mL with Staphylococcus aureus [17] and with Escherichia coli [23] was 0 mm in each case. Also, the zone of inhibition at 5000 µg/mL worked out at 0 mm in the experiment on Candida albicans [3]; 0 mm with Aspergillus fumigatus [4]; 0 mm in experiment [6]; 0 mm with Pseudomonas aeruginosa [11]; 0 mm with Escherichia coli [12]; 1 mm with Staphylococcus aureus [16]. Besides, the zone of inhibition at 5000 µg/mL in the experiment on Bacillus subtilis [19] worked out at 1 mm; in the experiment with Penicillium italicum [24], 0 mm.
